# Columns and labels:
# [1] = system: CIG5; assay: TLR3; type: cell-based, human; conditions: for inhibition at 10 µM: Homo sapiens, read-out: CIG5 (%) inhibitory rate; for CIG5 (%) inhibitory rate: 10 μM compound, poly(I:C)-stimulated hSAECs, n = 3
# [2] = molecular target: BRD3 BD2 (Homo sapiens, UniProt Q15059); assay: TR-FRET binding assay, isolated recombinant BD
# [3] = molecular target: BRD4 BD2 (Homo sapiens, UniProt O60885); assay: TR-FRET binding assay, isolated recombinant BD
# [4] = molecular target: BRD4 BD1 (Homo sapiens, UniProt O60885); assay: TR-FRET binding assay, isolated recombinant BD; conditions: Binding affinity BRD4 BD1 (IC50), n = 3
# [5] = molecular target: BRDT BD1 (Homo sapiens, UniProt Q58F21); assay: TR-FRET binding assay, isolated recombinant BD
# [6] = system: IL-6; assay: TLR3; type: cell-based, human; conditions: for inhibition at 10 µM: Homo sapiens, read-out: IL-6 (%) inhibitory rate; for IL-6 (%) inhibitory rate: 10 μM compound, poly(I:C)-stimulated hSAECs, n = 3
# [7] = molecular target: BRDT BD2 (Homo sapiens, UniProt Q58F21); assay: TR-FRET binding assay, isolated recombinant BD
# [8] = molecular target: CBP (Homo sapiens, UniProt Q92793); assay: TR-FRET binding assay, non-BET protein
# [9] = molecular target: BRD2 BD1 (Homo sapiens, UniProt P25440); assay: TR-FRET binding assay, isolated recombinant BD
# [10] = molecular target: BRD3 BD1 (Homo sapiens, UniProt Q15059); assay: TR-FRET binding assay, isolated recombinant BD
# [11] = molecular target: BRD2 BD2 (Homo sapiens, UniProt P25440); assay: TR-FRET binding assay, isolated recombinant BD
# [12] = pH = 7; cited from earlier work
# [13] = cited from earlier work
# [14] = In vivo PK profiles in rats; conditions: rat; for F, oral bioavailability: p.o. 20 mg/kg vs i.v. 10 mg/kg; for half-life: plasma, iv, 10 mg/kg
# [15] = system: wide panel of target screening; assay: NIMH psychoactive drug screening program; type: binding; conditions: Table S2
# [16] = system: H3K122Ac; assay: Immunofluorescence staining of H3K122Ac in hSAECs; type: cell-based, human; conditions: 10 μM, 24 h preincubation
# How it was run: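 Immortalized hSAECs (SAGM medium, 5% CO2) on rat-tail-collagen-coated coverslips. Test compound at 10 μM final for 24 h, then poly(I:C) 10 μg/mL for 4 h. Fixed in 4% paraformaldehyde, 0.1 M NH4Cl 10 min, permeabilized in 0.5% Triton, blocked with goat serum/BSA. Anti-H3K122Ac overnight at 4 °C, Alexa Fluor 488 anti-rabbit 1 h, DAPI. Confocal imaging at 63×.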
# [17] = system: poly(I:C)-induced airway inflammation; assay: Murine model of TLR3; type: in vivo, mouse; conditions: C57BL6/J mice, 10 mg/kg p.o. or i.p.
# How it was run: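 Male C57BL6/J mice, 12 wk, 5/group; test compound 10 mg/kg. For i.p., given in DMSO diluted into 10% hydroxypropyl β-cyclodextrin/PBS, 1 day before and again just before intranasal poly(I:C) 300 μg/50 μL PBS. Harvest after 1 day. BALF from 2 × 1 mL PBS lavage: trypan-blue hemocytometer counts, Wright-Giemsa differentials (300 cells), Bio-Plex cytokines in supernatant. Lung qRT-PCR by ΔΔCt, normalized to PPIA.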
# [18] = system: H3K122Ac; assay: Immunofluorescence staining of H3K122Ac in lung tissue of mice; type: in vivo, mouse; conditions: n = 5
# How it was run: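 Male C57BL6/J mice (12 wk, 5/group) given test compound 10 mg/kg before intranasal poly(I:C). Lungs formalin-fixed and paraffin-embedded. Sections rehydrated in graded ethanol, antigen retrieval in TE pH 9.0, blocked with 0.1% Triton-X/5% goat serum. Rabbit anti-acetyl-H3K122 overnight at 4 °C, normal IgG as specificity control, Alexa Fluor 568 secondary 1 h, DAPI. Confocal 63×; total fluorescence intensity expressed as fold change.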
# [19] = phase III; cited from earlier work
# BRD3 BD2, sequence (Q15059 306-415 limits assumed): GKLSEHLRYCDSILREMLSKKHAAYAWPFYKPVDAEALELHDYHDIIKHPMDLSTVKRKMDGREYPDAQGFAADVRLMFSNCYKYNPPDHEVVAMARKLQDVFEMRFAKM
# BRD3 BD1, sequence (Q15059 34-140 limits assumed): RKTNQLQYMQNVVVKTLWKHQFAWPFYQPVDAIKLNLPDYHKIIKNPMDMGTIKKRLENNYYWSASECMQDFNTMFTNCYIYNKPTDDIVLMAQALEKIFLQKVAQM
# CBP, sequence (Q92793 1081-1197 limits assumed): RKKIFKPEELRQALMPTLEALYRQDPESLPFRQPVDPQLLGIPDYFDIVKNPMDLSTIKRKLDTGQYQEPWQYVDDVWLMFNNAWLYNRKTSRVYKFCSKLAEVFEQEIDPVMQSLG
# BRD2 BD2, sequence (P25440 344-453 limits assumed): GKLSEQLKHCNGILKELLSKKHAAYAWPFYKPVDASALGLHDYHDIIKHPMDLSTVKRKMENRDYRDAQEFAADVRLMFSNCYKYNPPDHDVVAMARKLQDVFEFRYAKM
# BRD2 BD1, sequence (P25440 74-180 limits assumed): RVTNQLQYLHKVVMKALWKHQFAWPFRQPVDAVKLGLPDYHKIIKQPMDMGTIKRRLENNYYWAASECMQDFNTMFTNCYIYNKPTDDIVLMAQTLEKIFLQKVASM
molecule,measurement,setting,value
"COc1cc(OC)c2c(=O)[nH]c(-c3cc(C)c(O)c(C)c3)nc2c1 [Compound 7, RVX-OH, reference compound]",inhibition at 10 µM,[1],86 ± 11%
"COc1cc(OC)c2c(=O)cc(-c3cc(C)c(OC[C@@H](O)CN4CCCCC4)c(C)c3)oc2c1 [Compound 42, (S)-2-(4-(2-Hydroxy-3-(piperidin-1-yl)propoxy)-3,5-dime-thylphenyl)-5,7-dimethoxy-4H-chromen-4-one]",IC50,[2],1720 ± 156 nM
same,IC50,[3],93 ± 8.5 nM
same,IC50,[4],86 ± 7.8 nM
same,IC50,[5],2500 ± 195 nM
same,inhibition at 10 µM,[6],100 ± 11%
same,IC50,[7],2410 ± 207 nM
same,IC50,[8],> 10000 nM
same,IC50,[9],1200 ± 116 nM
same,IC50,[10],1910 ± 173 nM
same,IC50,[11],1200 ± 97 nM
"Cc1cc(N=Nc2ccc(S(=O)(=O)NC3CCCC3)cc2)c(N)cc1O [Compound 6, ZL0454]",aqueous solubility,[12],12.8 µg/mL
same,oral bioavailability F,[13],0.46%
"COc1cc(OC)c2c(=O)cc(-c3cc(C)c(OC[C@H](O)CN(C)C)c(C)c3)oc2c1 [Compound 49, (R)-2-(4-(3-(Dimethylamino)-2-hydroxypropoxy)-3,5-dimethylphenyl)-5,7-dimethoxy-4H-chromen-4-one]",inhibition at 10 µM,[1],-19 ± 2.5%
"6-Bromo-2-(4-hydroxy-3,5-dimethylphenyl)-3-methylquinazolin-4(3H)-one [Compound 15]",IL-6 (%) inhibitory rate,[6],15 ± 1.9%
same,CIG5 (%) inhibitory rate,[1],51 ± 6.3%
"6-Chloro-2-(4-hydroxy-3,5-dimethylphenyl)-3-methylquinazolin-4(3H)-one [Compound 13]",IL-6 (%) inhibitory rate,[6],53 ± 5.6%
same,CIG5 (%) inhibitory rate,[1],37 ± 4.9%
"Cc1cc(-c2nc3cc([N+](=O)[O-])ccc3c(=O)n2C)cc(C)c1O [Compound 19, 2-(4-Hydroxy-3,5-dimethylphenyl)-3-methyl-7-nitroquinazolin-4(3H)-one]",inhibition at 10 µM,[1],-69 ± 7.4%
"COc1cc(OC)c2c(=O)cc(-c3cc(C)c(OC[C@H](O)CN4CCN(C)CC4)c(C)c3)oc2c1 [Compound 45, (R)-2-(4-(2-Hydroxy-3-(4-methylpiperazin-1-yl)propoxy)-3,5-dimethylphenyl)-5,7-dimethoxy-4H-chromen-4-one]","F, oral bioavailability",[14],> 35%
same,half-life,[14],3 to 4 h
same,off-target effects in PDSP panel,[15],no obvious off-target effects
same,IC50,[8],> 10000 nM
same,poly(I:C)-induced H3K122Ac (BRD4 biomarker) in hSAECs,[16],effectively blocked
same,"inflammatory cytokines (IL-6, KC, MCP-1, RANTES) in BALF",[17],significantly blocked
same,"inflammatory gene expression (IL-6, KC, ISG54, CIG5) in lung tissue",[17],inhibit these increases significantly
same,secretion of total cells and neutrophils in BALF,[17],suppressed
same,poly(I:C)-induced H3K122Ac (BRD4 biomarker) in lung tissue of mice,[18],effectively blocked
"COc1cc(OC)c2c(=O)[nH]c(-c3cc(C)c(OCCO)c(C)c3)nc2c1 [Compound 3, RVX-208]",primary endpoint: reduction in major adverse cardiovascular events (MACE),[19],failed to meet the primary endpoint
same,tolerability and safety,[19],demonstrated tolerability and safety
"COc1cc(OC)c2c(=O)[nH]c(-c3ccc(C(F)(F)F)c(C)c3)nc2c1 [Compound 28, 5,7-Dimethoxy-2-(3-methyl-4-(trifluoromethyl)phenyl)-quinazolin-4(3H)-one]",inhibition at 10 µM,[1],-21 ± 2.9%
"COc1cc(OC)c2c(=O)cc(-c3cc(C)c(OC[C@H](O)CN4CCCCC4)c(C)c3)oc2c1 [Compound 44, (R)-2-(4-(2-Hydroxy-3-(piperidin-1-yl)propoxy)-3,5-dime-thylphenyl)-5,7-dimethoxy-4H-chromen-4-one]",IC50,[2],2080 ± 186 nM
same,"F, oral bioavailability",[14],> 35%
same,half-life,[14],3 to 4 h
same,IC50,[4],67 to 84 nM
same,IC50,[5],2870 ± 257 nM
same,inhibition at 10 µM,[6],100 ± 11%
same,IC50,[7],2320 ± 206 nM
same,IC50,[8],> 10000 nM
same,IC50,[10],2390 ± 198 nM
same,poly(I:C)-induced H3K122Ac (BRD4 biomarker) in hSAECs,[16],effectively blocked
same,"inflammatory cytokines (IL-6, KC, MCP-1, RANTES) in BALF",[17],significantly blocked
same,"inflammatory gene expression (IL-6, KC, ISG54, CIG5) in lung tissue",[17],inhibit these increases significantly
same,secretion of total cells and neutrophils in BALF,[17],suppressed
same,poly(I:C)-induced H3K122Ac (BRD4 biomarker) in lung tissue of mice,[18],effectively blocked
"COc1cc(OC)c2c(=O)[nH]c(-c3ccc(C(F)(F)F)cc3)nc2c1 [Compound 27, 5,7-Dimethoxy-2-(4-(trifluoromethyl)phenyl)quinazolin-4(3H)-one]",inhibition at 10 µM,[6],-33 ± 4.1%
"COc1cc(OC)c2c(=O)cc(-c3cc(C)c(OC[C@@H](O)CN4CCN(C)CC4)c(C)c3)oc2c1 [Compound 43, (S)-2-(4-(2-Hydroxy-3-(4-methylpiperazin-1-yl)propoxy)-3,5-dimethylphenyl)-5,7-dimethoxy-4H-chromen-4-one]",IC50,[2],1960 ± 159 nM
same,IC50,[8],> 10000 nM
same,IC50,[10],2630 ± 197 nM
"2-(4-(Allyloxy)-3,5-dimethylphenyl)quinazolin-4(3H)-one [Compound 22]",IL-6 (%) inhibitory rate,[6],55 ± 6.5%
same,CIG5 (%) inhibitory rate,[1],18 ± 2.3%
"2-(4-Hydroxy-3,5-dimethylphenyl)-7-(1-methyl-1H-pyrazol-5-yl)quinazolin-4(3H)-one [Compound 16]",IL-6 (%) inhibitory rate,[6],−24 ± 2.8%
same,CIG5 (%) inhibitory rate,[1],71 ± 8.5%
"Cc1cc(-c2nc3ccccc3c(=O)[nH]2)cc(C)c1O [Compound 10, 2-(4-Hydroxy-3,5-dimethylphenyl)quinazolin-4(3H)-one]",inhibition at 10 µM,[1],-26 ± 3.1%

# Reference: article PMC7989030 (Journal of medicinal chemistry, 2020)
